The list is not random: actives were taken first. Their share in the collection is about 2.2%.
PHOSPHO1 block: inhibitors of human PHOSPHO1 phosphatase; recombinant PHOSPHO1, absorbance phosphatase assay; inhibition, % at 13.3 µM; 290,000 tested, 1.1% active; in the data active means inhibition above about 60%
IMP-1 inh-1: blocks Pseudomonas aeruginosa IMP-1 metallo-beta-lactamase; purified IMP-1, nitrocefin hydrolysis, epi-absorbance fluorescence; inhibition, % at 5.6 µM; 290,000 tested, 0.45% active; AID 1556;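 active means inhibition above the mean plus 3 SD of all compounds in the same screening run, cut at about 4.5% in these data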
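System: Purified recombinant IMP-1 metallo-beta-lactamase enzyme | Measured by: Fluorescence quenching readout, ex 480/em 530 nm | Replication: Singlicate | Incubation: 15 min preincubation plus 25 min reaction at 25 °C | Evaluation: Percent inhibition from optical density relative to buffer-blank wells | Benchmarks: DMSO with and without IMP-1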
VIM-2 inhibitor: blocks Pseudomonas aeruginosa VIM-2 metallo-beta-lactamase | purified VIM-2, nitrocefin hydrolysis, epi-absorbance fluorescence | inhibition, % at 5.6 µM | 290,000 tested, 0.89% active;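 active means inhibition above the mean of all tested compounds plus 3 SD, cutoff set per screening run, cut at about 7.5% in these data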;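 further: red hydrolysis product quenches plate fluorescence so inhibitors raise well fluorescence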
CR mimetic SO: caloric restriction mimetics inhibiting age-related superoxide in yeast; S. cerevisiae aged cells, superoxide DHE fluorescence; active compounds read low; superoxide response (% of plate mean), % at 10 µM; 330,000 tested, 0.18% active; AID 2690;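 active means superoxide response under a set limit, about three screen SD below normal, cut at about 65% in these data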;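 further: yeast aged for seven days with compound at 30 °C before DHE staining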
PvdQ inh: P. aeruginosa PvdQ acylase inhibition | AID 488965 | purified PvdQ acylase, fluorescence plate reader | 340,000 tested, 0.063% active | inhibition, % at 10 µM; in the data active means inhibition above about 30%, passing the limit was not always enough
IMP-1 inh-2: selectivity counter-screen for VIM-2 inhibitors: IMP-1 metallo-beta-lactamase inhibitors; shares compounds with VIM-2 inhibitor; purified IMP-1, nitrocefin hydrolysis, epi-absorbance fluorescence; inhibition, % at 5.6 µM; 1,300 tested, under 10 active; AID 1856; call rule not given here
VIM-2 FRET ctr: counter-screen for VIM-2 inhibitors: epi-absorbance artifacts via FRET | shares compounds with VIM-2 inhibitor | purified VIM-2, CCF2 FRET substrate hydrolysis | inhibition, % at 5.6 µM | 1,300 tested, 23% active;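 active means inhibition above the mean of all tested compounds plus 3 SD, cut at about 19% in these data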
TEM-1 counter: TEM-1 inhibition, counter-screen for VIM-2 inhibitors. Purified TEM-1, nitrocefin hydrolysis, epi-absorbance fluorescence. shares compounds with VIM-2 inhibitor. inhibition, % at 5.6 µM. 1,300 tested, 3% active;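 active means inhibition above that campaign's mean inhibition plus 3 SD, cut at about 0.46% in these data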
Target sequence (P62593 whole entry, looked up): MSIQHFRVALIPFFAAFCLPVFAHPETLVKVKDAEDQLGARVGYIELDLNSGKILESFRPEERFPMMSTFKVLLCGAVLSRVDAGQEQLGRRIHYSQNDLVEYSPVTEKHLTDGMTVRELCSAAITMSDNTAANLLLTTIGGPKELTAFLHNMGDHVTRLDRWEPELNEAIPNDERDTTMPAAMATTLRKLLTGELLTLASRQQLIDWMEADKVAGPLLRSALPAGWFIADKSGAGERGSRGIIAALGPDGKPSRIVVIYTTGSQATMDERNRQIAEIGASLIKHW
VIM-2 confirm 2: confirmation of P. aeruginosa VIM-2 metallo-beta-lactamase inhibitors | shares compounds with VIM-2 inhibitor | purified VIM-2, nitrocefin hydrolysis, epi-absorbance | inhibition, % at 5.6 µM | 1,300 tested, 96% active | AID 2187;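 active means inhibition of the VIM-2 beta-lactamase enzyme above about 11% from the earlier first-round screen, limit read from the data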
Each line names hits and unclear results; the compound was inactive in the other large screens (follow-up assays come after a bar, where shown).

O=C1NC(=O)C2(CCCC2c2ccccc2)N1 (configuration not stated)	none (no result: PHOSPHO1 block, IMP-1 inh-1, VIM-2 inhibitor, CR mimetic SO)
CCCN1CCc2c(sc3nc(SCC)n(-c4ccc(OC)cc4)c(=O)c23)C1	none (no result: CR mimetic SO)
Cn1nnnc1SC1CC(=O)N(c2ccccc2)C1=O (configuration not stated)	none
COc1ccc(C2=NC(=O)/C(=C\c3cc(OC)c(OC)c(OC)c3)O2)cc1	none
COc1cccc(N2CCc3c(C)nc4ccc(Cl)cc4c32)c1	VIM-2 inhibitor 22 | IMP-1 inh-2 inactive | VIM-2 FRET ctr inactive | TEM-1 counter inactive | VIM-2 confirm 2 30
Cc1ccc(-c2nn3c(C)nnc3c3ccccc23)cc1S(=O)(=O)N(C)CCO	VIM-2 inhibitor 21 | IMP-1 inh-2 inactive | VIM-2 FRET ctr inactive | TEM-1 counter inactive | VIM-2 confirm 2 32
Brc1ccc(-n2cnc(-c3ccccc3)c2)cc1	none
O=C(CC(C(=O)O)c1cccc(Cl)c1Cl)c1ccccc1 (configuration not stated)	VIM-2 inhibitor 15 | IMP-1 inh-2 inactive | VIM-2 FRET ctr 29 | TEM-1 counter inactive | VIM-2 confirm 2 18
O=[N+]([O-])c1ccc(Cl)c(-c2ccc(/C=N/n3cnnc3)o2)c1	VIM-2 inhibitor 45 | IMP-1 inh-2 inactive | VIM-2 FRET ctr inactive | TEM-1 counter inactive | VIM-2 confirm 2 52
O=C(CNCc1ccccn1)N1CCc2ccccc2C1	VIM-2 inhibitor 30 | IMP-1 inh-2 inactive | VIM-2 FRET ctr inactive | TEM-1 counter inactive | VIM-2 confirm 2 50
COc1ccc(CNC(=O)CCc2ccc(S(=O)(=O)N3CCCCCC3)cc2)cc1OC	none (no result: PHOSPHO1 block, IMP-1 inh-1, VIM-2 inhibitor, CR mimetic SO)
S=C(Nc1ccc2nc(-c3ccccn3)c(-c3ccccn3)nc2c1)N1CCCCCC1	none
COc1ccc2cc(C(=O)NCc3ccccc3)c(=O)oc2c1	none (no result: PHOSPHO1 block)
Cc1nc(-c2ccccn2)nc(N(C)c2ccccc2)c1Cl	VIM-2 inhibitor 21 | IMP-1 inh-2 inactive | VIM-2 FRET ctr inactive | TEM-1 counter inactive | VIM-2 confirm 2 34
COc1ccc(C2c3sc(=O)[nH]c3SCC2C(N)=O)cc1 (configuration not stated)	none
Cc1ccsc1-c1n[nH]c(=S)n1CC(C)C	VIM-2 inhibitor 18 | IMP-1 inh-2 inactive | VIM-2 FRET ctr 40 | TEM-1 counter inactive | VIM-2 confirm 2 28
Cc1cc(C)c(S(=O)(=O)NCC(=O)NCc2cc(=O)n(C)c(=O)n2C)c(C)c1	none
O=C(O)c1ccccc1Nc1ccc([N+](=O)[O-])c2nonc12	VIM-2 inhibitor 22 | IMP-1 inh-2 inactive | VIM-2 FRET ctr 51 | TEM-1 counter inactive | VIM-2 confirm 2 27
Cc1oc2ccc(Br)cc2c(=O)c1-c1nn[nH]n1	VIM-2 inhibitor 21 | IMP-1 inh-2 inactive | VIM-2 FRET ctr 41 | TEM-1 counter 4.2 | VIM-2 confirm 2 27
COc1ccc(-c2csc(NC(=O)CCN3C(=O)C4CC=CCC4C3=O)n2)cc1OC (configuration not stated)	none (no result: PHOSPHO1 block, IMP-1 inh-1, VIM-2 inhibitor)
CCOC(=O)c1cnc(-n2nc(C)cc2C)nc1NCc1ccc2c(c1)OCO2	VIM-2 inhibitor 58 | IMP-1 inh-2 inactive | VIM-2 FRET ctr inactive | TEM-1 counter 1.6 | VIM-2 confirm 2 89
CCOC(=O)N1CCN(S(=O)(=O)c2ccc(OC)c(Cl)c2)CC1	none
CCN1CCN(C(=O)c2cc3c(=O)n(C)c4ccccc4c3n2C)CC1	VIM-2 inhibitor 17 | IMP-1 inh-2 inactive | VIM-2 FRET ctr inactive | TEM-1 counter inactive | VIM-2 confirm 2 22
